ChEMBL document CHEMBL2177084, “Discovery of salermide-related sirtuin inhibitors: binding mode studies and antiproliferative effects in cancer cells including cancer stem cells” (J Med Chem, 2012)
Blank lines part the entries; values can stand above or below the compound they belong to. Calls of active or inactive are those of the source. The rule behind the calls is not given here.

Legend:
[1] = molecular target: T1, NAD-dependent protein deacetylase sirtuin-1 (Homo sapiens) (UniProt Q96EB6); assay: (§1) Inhibition of human N-terminal GST-tagged SIRT1 expressed in Escherichia coli using Arg-His- Lys-Lys(Ac) as substrate after 1 hr by Fluor de Lys fluorescence based assay
T1 sequence (whole entry): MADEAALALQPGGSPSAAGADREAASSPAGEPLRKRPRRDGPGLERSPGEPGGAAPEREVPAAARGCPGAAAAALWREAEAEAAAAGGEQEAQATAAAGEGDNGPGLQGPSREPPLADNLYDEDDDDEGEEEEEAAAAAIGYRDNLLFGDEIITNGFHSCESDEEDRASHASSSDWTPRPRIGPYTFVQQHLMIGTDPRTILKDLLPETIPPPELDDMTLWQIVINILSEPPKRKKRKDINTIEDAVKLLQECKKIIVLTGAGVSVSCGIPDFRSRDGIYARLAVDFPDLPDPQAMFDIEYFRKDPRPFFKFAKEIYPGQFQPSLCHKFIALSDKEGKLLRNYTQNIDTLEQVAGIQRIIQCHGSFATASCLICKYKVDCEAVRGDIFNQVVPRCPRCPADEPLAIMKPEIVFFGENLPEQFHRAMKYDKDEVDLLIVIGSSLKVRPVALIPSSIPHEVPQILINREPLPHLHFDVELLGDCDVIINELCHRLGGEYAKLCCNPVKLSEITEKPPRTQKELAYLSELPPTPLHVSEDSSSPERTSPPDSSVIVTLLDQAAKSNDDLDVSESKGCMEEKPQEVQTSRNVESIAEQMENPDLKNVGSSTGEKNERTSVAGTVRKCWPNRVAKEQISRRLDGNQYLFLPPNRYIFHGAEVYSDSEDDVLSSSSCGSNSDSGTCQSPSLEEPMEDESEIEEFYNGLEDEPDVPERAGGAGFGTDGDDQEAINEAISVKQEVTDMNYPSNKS
In short: (§2)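 Recombinant full-length human sirtuin expressed in E. coli was incubated 1 h at 37 °C with p53-derived AMC-conjugated acetyl-peptide (SIRT1: Arg-His-Lys-Lys(Ac); SIRT2: Gln-Pro-Lys-Lys(Ac); […]) and NAD+ ([…]). The reaction was stopped and developed with developer containing 2 mM nicotinamide, and fluorescence read at ex 360/em 460 nm. Compound fluorescence was subtracted using an enzyme-free counter assay. Triplicate.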

[2] = Cytotoxicity against human CRC 1.1 cells after 72 hrs by celltiter-glo luminescent assay; type: functional
In short: (§3)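 Patient-derived CSC spheroids were dissociated, plated at 2000–3000 viable cells, and held 24 h at 37 °C in 5% CO2. They were then treated 72 h with eight 1:3 serial dilutions (0.023–50 μM), with 0.1% DMSO as control, in triplicate. Viability was read by CellTiter-Glo luminescence relative to DMSO, and CC50 was obtained by 4-parameter logistic fit (mean of three experiments).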

[3] = tested on: U-937; assay: Cell cycle arrest in human U937 cells assessed as accumulation at G1 phase at 25 uM after 40 hrs by flow cytometry; type: functional, cell-based
[4] = tested on: MOLT-4; assay: Antiproliferative activity against human MOLT4 cells at 100 uM after 24 to 72 hrs by MTT assay; type: functional, cell-based
In short: (§4)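 Cells exposed to compound for 24, 48 and 72 h; growth inhibition read by MTT and expressed as percentage antiproliferative activity.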

[5] = tested on: U-937; assay: Induction of apoptosis in human U937 cells at 5 uM after 45 hrs by flow cytometry; type: functional, cell-based
In short: (§5)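 Apoptosis was taken as the pre-G1 peak after propidium iodide staining in hypotonic citrate/Triton buffer (30 min, dark) and flow cytometry. Triplicate experiments.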

[6] = tested on: U-937; assay: Induction of apoptosis in human U937 cells at 50 uM after 45 hrs by flow cytometry; type: functional, cell-based; in short: as §5
[7] = Cytotoxicity against human 30P cells after 72 hrs by celltiter-glo luminescent assay; type: functional; in short: as §3
[8] = molecular target: T2, NAD-dependent protein deacetylase sirtuin-1 (Homo sapiens, UniProt Q96EB6); assay: as §1; in short: as §2
T2 sequence (Q96EB6 whole entry): T1 sequence (whole entry)

[9] = tested on: U-937; assay: Induction of apoptosis in human U937 cells after 45 hrs by flow cytometry; type: functional; design: concentration or dose not given beside the values; in short: as §5
[10] = tested on: MOLT-4; assay: Antiproliferative activity against human MOLT4 cells at 100 uM by MTT assay; type: functional, cell-based; details: TDE = time-dependent effect; in short: as §4
[11] = tested on: MOLT-4; assay: Antiproliferative activity against human MOLT4 cells at 25 uM after 24 to 72 hrs by MTT assay; type: functional, cell-based; in short: as §4
[12] = tested on: U-937; assay: Cell cycle arrest in human U937 cells at 25 uM after 40 hrs by flow cytometry; type: functional, cell-based
[13] = Cytotoxicity against human 30P cells at 50 uM after 72 hrs by celltiter-glo luminescent assay; type: functional; in short: as §3
[14] = Cytotoxicity against human CRO cells at 50 uM after 72 hrs by celltiter-glo luminescent assay; type: functional; in short: as §3
[15] = tested on: U-937; assay: Granulocytic differentiation in human U937 cells assessed as increase of CD11c cells at 25 uM after 40 hrs by FACS analysis relative to control; type: functional
In short: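 U937 cells treated 40 h at 25 μM, then stained with PE-conjugated anti-CD11c (PE mouse IgG1 as isotype control) for 30 min at 4 °C in the dark. Cells were washed in PBS and taken up in PBS with 0.25 μg/mL propidium iodide. Differentiation = CD11c-positive cells minus PI-positive dead cells, by FACS.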

[16] = Cytotoxicity against human 30PT cells at 50 uM after 72 hrs by celltiter-glo luminescent assay; type: functional; in short: as §3
[17] = species on record: Homo sapiens; assay: (§6) Cytotoxicity against human CRC 1.1 cells at 50 uM after 72 hrs by celltiter-glo luminescent assay; type: functional; in short: as §3
[18] = tested on: U-937; assay: Cell cycle arrest in human U937 cells assessed as accumulation at S phase at 25 uM after 40 hrs by flow cytometry; type: functional, cell-based
[19] = as §6; type: functional; in short: as §3
[20] = Cytotoxicity against human 30PT cells after 72 hrs by celltiter-glo luminescent assay; type: functional; in short: as §3
[21] = tested on: RKO; assay: Antiproliferative activity against human RKO cells at 50 uM after 24 to 72 hrs by MTT assay; type: functional, cell-based; in short: as §4
[22] = tested on: RKO; assay: Antiproliferative activity against human RKO cells at 25 uM after 24 to 72 hrs by MTT assay; type: functional, cell-based; in short: as §4
[23] = Cytotoxicity against human CRO cells after 72 hrs by celltiter-glo luminescent assay; type: functional; in short: as §3
[24] = tested on: MDA-MB-231; assay: Antiproliferative activity against human MDA-MB-231 cells at 25 uM after 24 to 72 hrs by MTT assay; type: functional, cell-based; in short: as §4
[25] = tested on: MOLT-4; assay: Antiproliferative activity against human MOLT4 cells at 50 uM after 24 to 72 hrs by MTT assay; type: functional, cell-based; in short: as §4
[26] = tested on: MDA-MB-231; assay: Antiproliferative activity against human MDA-MB-231 cells at 50 uM after 24 to 72 hrs by MTT assay; type: functional, cell-based; in short: as §4
[27] = molecular target: T3, NAD-dependent protein deacetylase sirtuin-2 (Homo sapiens, UniProt Q8IXJ6); assay: Inhibition of human SIRT2 expressed in Escherichia coli using Gln-Pro-Lys-Lys(Ac) as substrate after 1 hr by Fluor de Lys fluorescence based assay; in short: as §2
T3 sequence (Q8IXJ6 whole entry): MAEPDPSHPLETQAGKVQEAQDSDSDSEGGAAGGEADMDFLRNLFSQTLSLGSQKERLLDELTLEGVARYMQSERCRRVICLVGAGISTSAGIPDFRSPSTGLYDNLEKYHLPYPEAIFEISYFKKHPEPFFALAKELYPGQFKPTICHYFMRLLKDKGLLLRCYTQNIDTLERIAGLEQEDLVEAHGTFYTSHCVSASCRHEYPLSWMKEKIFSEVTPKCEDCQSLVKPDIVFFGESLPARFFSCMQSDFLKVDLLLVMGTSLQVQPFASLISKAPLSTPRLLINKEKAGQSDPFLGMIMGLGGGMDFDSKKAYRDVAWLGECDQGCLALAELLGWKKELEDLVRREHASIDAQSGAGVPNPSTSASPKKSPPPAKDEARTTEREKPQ

[28] = in the assay text read “after 40 hrs” for “after 45 hrs”
[29] = in the assay text read “40 hrs” for “45 hrs”

inhibition [1]: Active
SMILES: CC(CS(=O)(=O)c1ccc(/N=C/c2c(O)ccc3ccccc23)cc1)c1ccccc1 (stereo not given)
CC50 [2]: 34 µM
Activity [3]: Active
Activity [4]: Active
Activity [5]: inactive
Activity [6]: Active
CC50 [7]: 30.2 µM

IC50 [8]: 40.9 µM
SMILES: CC(C(=O)Nc1ccc(/N=C/c2c(O)ccc3ccccc23)cc1)c1ccccc1 (stereo not given)
Activity [3]: Active
Activity [9, 28]: 70%
Activity [4]: Active
Activity [5]: inactive
Activity [6]: Active
Activity [10]: tde

SMILES: CC(CSc1ccccc1/N=C/c1c(O)ccc2ccccc12)c1ccccc1 (stereo not given)
Activity [11]: Active
Activity [5]: inactive
Activity [6]: Active

SMILES: CC(CSc1ccc(/N=C/c2c(O)ccc3ccccc23)cc1)c1ccccc1 (stereo not given)
Activity [9, 28]: 90%
Activity [4]: Active
Activity [5]: inactive
Activity [6]: Active

SMILES: NC(=O)C1CCCc2c1[nH]c1ccc(Cl)cc21 (stereo not given)
Activity [12]: inactive
inhibition at 50 µM [13]: 10%
inhibition at 50 µM [14]: 20%
Activity [15]: inactive
Activity [9, 29]: inactive
inhibition at 50 µM [16]: 20%
inhibition [17]: inactive

SMILES: CC(CS(=O)(=O)c1cccc(/N=C/c2c(O)ccc3ccccc23)c1)c1ccccc1 (stereo not given)
Activity [5]: inactive
Activity [6]: Active

SMILES: CC(C(=O)Nc1ccccc1/N=C/c1c(O)ccc2ccccc12)c1ccccc1 (stereo not given)
Activity [18]: Active
Activity [5]: inactive
Activity [6]: Active

inhibition [1]: Active
SMILES: CC(NC(=O)c1ccccc1/N=C/c1c(O)ccc2ccccc12)c1ccccc1 (stereo not given) [SIRTINOL]
Activity [9, 28]: 47%
Activity [5]: inactive
Activity [6]: Active

SMILES: CC(C[S+]([O-])c1ccc(/N=C/c2c(O)ccc3ccccc23)cc1)c1ccccc1 (stereo not given)
Activity [4]: Active
Activity [5]: inactive
Activity [6]: Active
Activity [10]: tde

IC50 [8]: 40.3 µM
SMILES: CC(C[S+]([O-])c1cccc(/N=C/c2c(O)ccc3ccccc23)c1)c1ccccc1 (stereo not given)
Activity [11]: Active
CC50 [2]: 23.4 µM
Activity [4]: Active
Activity [5]: inactive
Activity [6]: Active
CC50 [7]: 35 µM

SMILES: N#C/C(=C\c1ccc(-c2cc(Cl)ccc2Cl)o1)C(=O)Nc1cccc2ncccc12
Activity [12]: inactive
inhibition at 50 µM [14]: 50%
Activity [15]: inactive
Activity [9, 29]: inactive
inhibition at 50 µM [19]: 50%
CC50 [20]: 9.6 µM

inhibition [1]: Active
SMILES: CC(NC(=O)c1cccc(/N=C/c2c(O)ccc3ccccc23)c1)c1ccccc1 (stereo not given)
Activity [3]: Active
Activity [9, 28]: 47%
Activity [5]: inactive
Activity [6]: Active

inhibition [1]: Active
SMILES: CC(NS(=O)(=O)c1ccccc1/N=C/c1c(O)ccc2ccccc12)c1ccccc1 (stereo not given)
Activity [4]: Active
Activity [5]: inactive
Activity [6]: Active

SMILES: CC(C[S+]([O-])c1ccccc1/N=C/c1c(O)ccc2ccccc12)c1ccccc1 (stereo not given)
Activity [11]: Active
inhibition at 50 µM [13]: 42%
inhibition at 50 µM [14]: 33%
Activity [4]: Active
Activity [5]: inactive
Activity [6]: Active
inhibition at 50 µM [16]: 39%
inhibition at 50 µM [19]: 46%
Activity [10]: tde

SMILES: CC(C(=O)Nc1cccc(/N=C/c2c(O)ccc3ccccc23)c1)c1ccccc1 (stereo not given) [SALERMIDE]
Activity [11]: Active
Activity [21]: Active
Activity [22]: Active
CC50 [23]: 6.7 µM
CC50 [2]: 9.7 µM
Activity [3]: Active
Activity [9, 28]: 70%
Activity [24]: Active
Activity [4]: Active
Activity [5]: inactive
Activity [6]: Active
CC50 [7]: 41 µM
Activity [25]: Active
Activity [26]: Active
Activity [10]: tde
CC50 [20]: 36.5 µM

IC50 [27]: 24.2 µM
SMILES: CC(CS(=O)(=O)c1ccccc1/N=C/c1c(O)ccc2ccccc12)c1ccccc1 (stereo not given)
Activity [11]: Active
CC50 [23]: 15.7 µM
CC50 [2]: 19.5 µM
Activity [5]: inactive
Activity [6]: Active
CC50 [7]: 17.4 µM
CC50 [20]: 15.3 µM

SMILES: CC(CSc1cccc(/N=C/c2c(O)ccc3ccccc23)c1)c1ccccc1 (stereo not given)
Activity [11]: Active
Activity [21]: Active
CC50 [23]: 14.5 µM
CC50 [2]: 20 µM
Activity [5]: inactive
Activity [6]: Active
CC50 [7]: 15.5 µM
Activity [25]: Active
Activity [26]: Active
CC50 [20]: 15.6 µM

SMILES: CC(NS(=O)(=O)c1ccc(/N=C/c2c(O)ccc3ccccc23)cc1)c1ccccc1 (stereo not given)
Activity [4]: Active
Activity [5]: inactive
Activity [6]: Active

inhibition [1]: Active
SMILES: CC(NC(=O)c1ccc(/N=C/c2c(O)ccc3ccccc23)cc1)c1ccccc1 (stereo not given)
Activity [11]: Active
Activity [3]: Active
Activity [9, 28]: 47%
Activity [4]: Active
Activity [5]: inactive
Activity [6]: Active
Activity [10]: tde

SMILES: CC(NS(=O)(=O)c1cccc(/N=C/c2c(O)ccc3ccccc23)c1)c1ccccc1 (stereo not given)
Activity [18]: Active
Activity [5]: inactive
Activity [6]: Active
